# Results: PubChem BioAssay AID540295 (The Scripps Research Institute Molecular Screening Center, 2011)
# The campaign covered roughly 360,000 compounds. About 1,700 (0.47%) were called active. The full list was thinned out, with actives kept by preference. Values without a mark were called inactive.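 Rule for the calls: active = inhibition above its plate's cutoff, the mean of tested wells on that plate plus 3 SD (cut at about 29% in these data); inactive = the rest.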
# Target: Melanocortin receptor 4 (Homo sapiens) (UniProt P32245)
# Assay: blockers of MC4R Gs-cAMP response – cell-based, TR-FRET, antagonist arm of biased-ligand search, primary screen (AID 540295);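 note: 0% = Melanotan II alone and 100% = Melanotan II plus saturating MCL0020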
# Settings: MC4R-expressing cells, MTII-stimulated cAMP, LANCE TR-FRET; at 6.5 µM; active compounds read high
# How it was run: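 System: U2OS-MC4R stable cell line; Technique: Eu-cAMP/anti-cAMP TR-FRET, emission 671 nm; Repeats: single well per compound; Also added: Melanotan II; Dosing: one concentration, 6.5 µM nominal; Schedule: 30-min compound, 1-h challenge, 1-h detection, room temperature.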
# Melanocortin receptor 4 (Homo sapiens), sequence (P32245 whole entry, looked up): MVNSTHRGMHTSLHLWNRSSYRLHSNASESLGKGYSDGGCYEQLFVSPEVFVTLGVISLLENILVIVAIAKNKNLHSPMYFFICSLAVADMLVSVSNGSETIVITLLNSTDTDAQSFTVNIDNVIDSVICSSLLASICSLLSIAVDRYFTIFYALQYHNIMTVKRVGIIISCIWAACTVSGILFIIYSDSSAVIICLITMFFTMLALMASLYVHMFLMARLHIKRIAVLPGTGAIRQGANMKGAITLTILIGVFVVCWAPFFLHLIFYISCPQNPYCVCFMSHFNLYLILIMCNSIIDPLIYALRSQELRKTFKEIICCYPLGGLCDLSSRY
row,Structure (SMILES),inhibition
1,CC(NS(=O)(=O)c1ccc(Br)cc1)C(=O)NCC1CCCO1 (stereo not drawn),40.5% (active)
2,CCOc1ncccc1C(=O)NCCc1ccc(OC)cc1,-0.79%
3,O=C(N[C@@H](Cc1ccccc1)C(=O)OCc1ccccc1)c1nc[nH]c1C(=O)N[C@@H](Cc1ccccc1)C(=O)OCc1ccccc1,10.8%
4,O=C(Nc1ccc2ccccc2c1[N+](=O)[O-])c1ccccc1,-1.17%
5,COC(=O)c1cc(NC(=O)c2cc(C(C)(C)C)nn2Cc2cccc(C)c2)ccc1N1CCOCC1,4.17%
6,CCCS(=O)(=O)NC(=O)C1(C)CCCN(C(=O)c2cc(C)on2)C1 (stereo not drawn),10.6%
7,Cn1c(SCc2ccc(F)cc2)nnc1-c1ccncc1,0.33%
8,CCn1c2ccccc2c2cc(NC(=O)C/C(C)=N/NC(=O)c3ccccc3N)ccc21,28.8% (active)
9,O=C(Nc1ccccc1Cl)/C(Cl)=C(\Cl)S(=O)c1ccccc1 (stereo not drawn),34.9% (active)
10,Cc1ccc(NC(=O)COC(=O)CNC(=O)c2ccc(Cl)cc2Cl)cc1S(=O)(=O)N1CCOCC1,31.4% (active)
11,CCC(=O)Nc1ccc(S(=O)(=O)NCC2CCCO2)cc1 (stereo not drawn),6.76%
12,CCn1c2ccccc2c2cc(NC(=O)COC(=O)c3cc(S(=O)(=O)N4CCCCC4)ccc3Cl)ccc21,-0.18%
13,CCOC(=O)C(C)n1cnc2scc(-c3ccc(C)c(C)c3)c2c1=O (stereo not drawn),1.47%
14,Cc1ccc(S(=O)(=O)N2CCC(C(=O)OCC(=O)N3CC(=O)Nc4ccccc43)CC2)cc1,20.2%
15,Cc1cc(C)cc(Oc2c(C(F)(F)F)oc3cc(OCC(=O)O)ccc3c2=O)c1,-2.27%
16,COc1ccc(S(=O)(=O)N2CCOC2CNC(=O)C(=O)NCc2ccc(F)cc2)cc1 (stereo not drawn),5.37%
17,Cc1ccc(NC(=O)CCNC(=O)c2ccc([N+](=O)[O-])cc2)cc1S(=O)(=O)N1CCOCC1,-2.86%
18,CN(C)C(CNC(=O)c1cccc(C#N)c1)c1ccco1 (stereo not drawn),0.76%
19,CN(CC(=O)NC1CCCC1)S(=O)(=O)c1cnc[nH]1,-1.7%
20,Cc1ccccc1SCC(=O)OCC(=O)N1CC(=O)Nc2ccccc21,0.86%
21,CCCS(=O)(=O)NC(=O)C1(C)CCCN(C(=O)c2ccnc(Cl)c2)C1 (stereo not drawn),-1.37%

row,Structure (SMILES),inhibition
1,Cc1cc(=O)n2nc(N3CCCC(C(=O)N4CCN(C)CC4)C3)sc2n1 (stereo not drawn),0.44%
2,CC1(C)CC(N2CCN(C(c3ccccc3)c3ccccc3)CC2)=CC(=[N+]2CCCCC2)C1,5.45%
3,CN(C)C(=O)c1cccc(-c2cnc3c(NC=O)cc(-c4ccc(F)cc4)cn23)c1,-2.24%
4,COc1ccc(-c2ccc3c(c2)C2CC3CCN2CCC#N)cc1 (stereo not drawn),8.84%
5,CCOc1ccc(N(C(=O)c2snc(C(N)=O)c2N)C(C(=O)NCC2CCCO2)c2c[nH]c3ccccc23)cc1 (stereo not drawn),12.3%
6,CC1(C(=O)N/N=C/c2cc3c(cc2Br)OCO3)CC1(Br)Br (stereo not drawn),19.5%
7,Cc1c(Cl)cccc1NC(=S)NCC(O)c1ccccc1 (stereo not drawn),3.92%
8,CCOC(=O)CSc1nc(N2CCOCC2)c2c(c1C#N)CC(C(C)C)OC2 (stereo not drawn),28.7% (active)
9,COCC(C)NC(=O)c1ccc(-n2nc(C(F)(F)F)cc2-c2cccs2)cc1 (stereo not drawn),11.7%
10,COC(=O)c1ccc(Sc2ccc(F)cc2)c(N)c1,-11.2%
11,CN(C)/C(CN1CCCCC1)=C1\N=C(c2ccccc2)OC1=O,7.27%
12,COc1ccc(OC)c(S(=O)(=O)n2c([N+](=O)[O-])cnc2C)c1,0.16%
13,Cc1ccc(NS(=O)(=O)c2ccc(C)c(NC(=O)COc3ccc4ccccc4c3)c2)c(C)c1,31.4% (active)
14,O=C1NC[C@@H](c2ccccc2)OC(=O)[C@H](Cc2ccc(F)cc2)CC/C=C/C[C@H]1CC(=O)N(CCO)Cc1ccccc1,7.53%
15,CN(CCC#N)c1ncnc2scc(-c3ccccc3)c12,-6.59%
16,c1ccc(-n2cccc2)c(N2CCCCC2)c1,4.15%
17,Cc1cc(C)c2nc(-c3cccnc3)cc(C(=O)Nc3ccc(S(=O)(=O)Nc4onc(C)c4C)cc3)c2c1,19.9%
18,N#C/C=C1\Sc2ccccc2C(=O)N1CC(=O)N1CCN(S(=O)(=O)c2ccccc2)CC1,33.4% (active)
19,Cc1ccccc1N1CCN(C2CCCN(C(=O)c3cn4c(C)cccc4n3)C2)CC1 (stereo not drawn),-0.92%
20,OC(CN1C2=NCCCN2c2ccccc21)c1ccc(Br)cc1 (stereo not drawn),-7.35%
21,COc1ccc(NS(=O)(=O)c2ccc(N3CCOCC3)c(NC(=O)/C=C/C(=O)O)c2)cc1,0.91%

row,Structure (SMILES),inhibition
1,COc1ccc2c(c1)C(=O)Nc1cc(Cl)ccc1N2,-3.19%
2,CC(OC(=O)C1CC(=O)N(Cc2ccccc2)C1)C(=O)Nc1ccccc1[N+](=O)[O-] (stereo not drawn),-5.04%
3,COC(=O)[C@H](C)[C@H]1C[C@]1(C)[C@H](NC(=O)OCc1ccccc1)c1ccccc1,5.83%
4,COc1cccc(-c2cc(NC(C)=O)c3ncc(-c4cccc(C(C)=O)c4)n3c2)c1,8.07%
5,O=C(CSc1nc2ccc(Nc3nc(N4CCOCC4)nc(N4CCOCC4)n3)cc2s1)NCc1ccco1,29.5% (active)
6,Cc1c(Cl)cccc1NC(=O)NCc1ccc(C)n1C,5.07%
7,O=C(O[C@@H]1[C@H](Cc2ccccc2)NS(=O)(=O)[C@H]2C[C@@H]3C=C[C@]12O3)c1ccccc1Br,12%
8,O=C1c2ccccc2C(=O)N1CCc1nn[nH]n1,14.6%
9,O=C(CN1CCc2ccccc21)NC(c1ccccc1)c1ccccc1,1.1%
10,O=C(COC(=O)[C@H](Cc1ccccc1)NC(=O)c1cccs1)Nc1cc(F)ccc1F,31.4% (active)
11,CC(NC(=O)COc1ccccc1)C(=O)NC1=NCCS1 (stereo not drawn),0.52%
12,COC(=O)[C@]1(CC(C)C)N[C@H](c2ccc(SC3CCCCC3)cc2)[C@@H]2C(=O)N(C)C(=O)[C@@H]21,4.32%
13,COc1ccc(NC2CCCN(C(=O)c3ccccc3-c3ncc[nH]3)C2)cc1 (stereo not drawn),4.61%
14,CC(=O)Oc1ccc(-c2cccc(C(=O)N3CCCCC3)c2)cc1,-4.05%
15,Cc1cc(C)cc(NC(=S)NCCc2c[nH]c3ccccc23)c1,7.21%
16,COc1cc(OC)cc(-c2sc3ccc(OC)cc3c2-c2ccc3cc[nH]c3c2)c1,13%
17,O=C(OCC(=O)N1CCCCCC1)c1ccc(Cl)nc1,2.21%
18,CCCC(NC(=O)c1ccccc1)c1nc2ccccc2n1Cc1ccc(C(=O)OC)o1 (stereo not drawn),-3.45%
19,O=[N+]([O-])/C=C/c1ccc2c(ccn2Cc2ccccc2)c1,46.2% (active)
20,COC(=O)c1ccc(COC(=O)c2cnc(Cl)c(Cl)c2)cc1,21.5%
21,O=C(NCCc1c[nH]c2ccccc12)c1cc2ccccc2oc1=O,-0.76%

row,Structure (SMILES),inhibition
1,COCCCNC(=O)/C(C#N)=C/c1c(N2CCCCCC2)nc2ccccn2c1=O,31% (active)
2,CN(C)c1ccc(C2Nc3ccccc3C(=O)N2NS(=O)(=O)c2ccccc2)cc1 (stereo not drawn),-6.61%
3,COc1ccc(-c2n[nH]c(C)c2-c2ccccc2OC)c(O)c1,29.1% (active)
4,CC(=O)c1cccc(NC(=O)C2CCCN(S(=O)(=O)c3cccc4nonc34)C2)c1 (stereo not drawn),0.67%
5,O=C(CCNC(=O)C1CCN(S(=O)(=O)c2ccccc2)CC1)NC1CC1,8.45%
6,O=S(=O)(NCC1CCCO1)c1cnc(Cl)c(Cl)c1 (stereo not drawn),24.7%
7,CC(C)Oc1ccc(/C=C(\NC(=O)/C=C/c2ccco2)C(=O)NCCc2nc3ccccc3[nH]2)cc1,28.9% (active)
8,Cc1sc2nc(-c3ccccc3F)oc(=O)c2c1C,2.06%
9,CCCCCOc1ccc(/C=C/C(=O)NCCc2nc3ccccc3[nH]2)cc1OC,6.2%
10,CCOC(=O)C(CC)Sc1ncnc2c1nnn2-c1ccc(F)cc1 (stereo not drawn),9.91%
11,O=C(Nc1ccc(F)c([N+](=O)[O-])c1)C1CC(=O)N(Cc2ccccc2)C1 (stereo not drawn),35.5% (active)
12,O=C(N/N=C\C1CC=CCC1)c1ccc(Br)o1 (stereo not drawn),6.38%
13,Brc1c(CSc2nncc3ccccc23)nc2ccccn12,0.34%
14,Cc1ccc(C(C(=O)NCC2CCCO2)N(C(=O)c2snc(C(N)=O)c2N)c2ccc(C(C)C)cc2)o1 (stereo not drawn),29.1% (active)
15,O=C(CN1CCCC1)Nc1sc2c(c1C(=O)Nc1ccccc1)CCCC2,-1.77%
16,C=CCn1c(=S)[nH]c2scc(-c3ccco3)c2c1=O,29.6% (active)
17,CC(C)N(c1ccccc1)c1ncnc(NCCC(=O)O)c1[N+](=O)[O-],9.58%
18,CN(C)/C=C(/C(=O)c1ccc(F)cc1)S(=O)(=O)c1ccc(F)cc1,-0.11%
19,COc1cc([N+](=O)[O-])ccc1NC(=O)COC(=O)CCOc1ccc(C)cc1,7.73%
20,Cc1nnc(N/N=C/C2CC=CCC2)[nH]c1=O (stereo not drawn),33.9% (active)
